Data set [1] has as its target T1, GABA-A receptor; alpha-5/beta-3/gamma-2 (Homo sapiens, UniProt P18507+P28472+P31644).
T1 sequence (P18507 whole entry): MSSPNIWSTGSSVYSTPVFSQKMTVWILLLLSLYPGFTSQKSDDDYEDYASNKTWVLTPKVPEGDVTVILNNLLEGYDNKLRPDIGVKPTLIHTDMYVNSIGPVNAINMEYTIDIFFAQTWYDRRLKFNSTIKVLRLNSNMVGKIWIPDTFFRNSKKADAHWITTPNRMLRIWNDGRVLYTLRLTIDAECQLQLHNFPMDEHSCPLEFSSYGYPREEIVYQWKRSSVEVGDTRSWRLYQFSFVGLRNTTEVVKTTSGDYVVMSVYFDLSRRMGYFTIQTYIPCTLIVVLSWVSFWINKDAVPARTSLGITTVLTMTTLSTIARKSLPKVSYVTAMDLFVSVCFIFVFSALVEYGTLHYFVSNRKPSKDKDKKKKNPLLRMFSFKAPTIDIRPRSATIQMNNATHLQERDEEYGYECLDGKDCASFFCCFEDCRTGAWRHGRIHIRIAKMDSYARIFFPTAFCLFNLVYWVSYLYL
T1 sequence (P28472 whole entry): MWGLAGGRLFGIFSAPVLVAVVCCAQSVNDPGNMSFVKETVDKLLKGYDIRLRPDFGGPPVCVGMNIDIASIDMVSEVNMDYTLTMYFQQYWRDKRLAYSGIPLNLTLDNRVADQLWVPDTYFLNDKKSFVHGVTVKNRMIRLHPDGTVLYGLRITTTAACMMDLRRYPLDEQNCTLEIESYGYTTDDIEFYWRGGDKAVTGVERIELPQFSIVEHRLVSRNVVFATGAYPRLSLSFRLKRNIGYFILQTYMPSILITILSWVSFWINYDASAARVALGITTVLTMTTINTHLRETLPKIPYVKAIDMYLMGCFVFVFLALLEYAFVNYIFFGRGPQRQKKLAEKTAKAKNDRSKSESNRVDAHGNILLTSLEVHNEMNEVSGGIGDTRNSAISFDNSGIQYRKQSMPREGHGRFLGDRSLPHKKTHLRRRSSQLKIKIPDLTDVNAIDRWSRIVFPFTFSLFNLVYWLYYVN
T1 sequence (P31644 whole entry): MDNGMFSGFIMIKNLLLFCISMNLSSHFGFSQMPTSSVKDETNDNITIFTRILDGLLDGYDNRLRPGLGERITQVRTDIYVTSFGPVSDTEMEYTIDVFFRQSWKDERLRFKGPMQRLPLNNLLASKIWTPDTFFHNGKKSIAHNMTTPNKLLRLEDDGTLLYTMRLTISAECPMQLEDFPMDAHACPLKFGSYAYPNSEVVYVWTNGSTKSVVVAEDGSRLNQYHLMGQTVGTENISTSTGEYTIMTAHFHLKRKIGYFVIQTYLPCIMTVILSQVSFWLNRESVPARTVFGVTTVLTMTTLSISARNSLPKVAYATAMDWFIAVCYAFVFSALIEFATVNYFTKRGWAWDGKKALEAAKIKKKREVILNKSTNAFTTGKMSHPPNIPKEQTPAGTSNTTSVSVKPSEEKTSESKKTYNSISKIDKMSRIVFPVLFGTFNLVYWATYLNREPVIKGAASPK
Kind of data set: Displacement of [3H]Ro-151788 from human recombinant GABA-Aalpha5 receptor plus beta3gamma2. In kind it is protein-complex assay. A digest of the protocol: (§1)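 Stably expressed human recombinant αxβ3γ2 GABAA receptors (x = 1, 3 or 5), benzodiazepine site. Competition against 1.8 nM [3H]Ro15-1788. IC50 for inhibition of binding converted to Ki by Cheng–Prusoff. Mean of 3–6 determinations.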
In general terms: Loss of bound radioactivity is the signal in a displacement assay; it reports binding, not function.

Data set [2] addresses T2, GABA-A receptor; alpha-1/beta-3/gamma-2 (Homo sapiens, UniProt P14867+P18507+P28472).
T2 sequence (P14867 whole entry): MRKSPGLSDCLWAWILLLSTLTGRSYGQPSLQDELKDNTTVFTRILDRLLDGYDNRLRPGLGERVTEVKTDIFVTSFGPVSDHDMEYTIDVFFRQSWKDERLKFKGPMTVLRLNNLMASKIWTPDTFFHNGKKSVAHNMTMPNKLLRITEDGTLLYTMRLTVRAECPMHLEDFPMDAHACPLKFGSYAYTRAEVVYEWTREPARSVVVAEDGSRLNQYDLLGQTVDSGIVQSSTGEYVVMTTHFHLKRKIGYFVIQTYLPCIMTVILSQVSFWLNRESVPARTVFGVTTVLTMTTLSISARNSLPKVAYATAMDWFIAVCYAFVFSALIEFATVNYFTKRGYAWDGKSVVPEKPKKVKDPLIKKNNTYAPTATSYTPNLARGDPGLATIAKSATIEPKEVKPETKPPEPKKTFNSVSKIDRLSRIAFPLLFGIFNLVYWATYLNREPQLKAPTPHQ
T2 sequence (P18507 whole entry): T1 sequence (P18507 whole entry)
T2 sequence (P28472 whole entry): T1 sequence (P28472 whole entry)
Kind of data set: Displacement of [3H]Ro-151788 from human recombinant GABA-Aalpha1 receptor plus beta3gamma2. In kind it is protein-complex assay. A digest of the protocol: as §1

Data set [3] concerns the target T3, GABA-A receptor; anion channel (Rattus norvegicus) (UniProt O09028+P15431+P18506+P18508+P19969+P20236+P23574+P23576+P28471+P28473+P30191+P62813+P63079+P63138+Q91ZM7+Q9ES14). Put plainly: Receptor occupancy at BZ site of GABA-Aalpha receptor in rat at 3 mg/kg, po. In kind it is functional, organism-based. The arrangement: dose 3 mg/kg.
The test system of data set [4] is Rattus norvegicus. Kind of data set: Anxiolytic activity in rat elevated plus maze assay at 3 mg/kg, po. In kind it is functional, organism-based. The arrangement: dose 3 mg/kg.
Data set [5] in a line: Plasma clearance in rat. In kind it is ADME, organism-based.
Data set [6] can be described thus: Half life in rat. As to conditions: in vivo. In kind it is ADME, organism-based.
Data set [7] can be described thus: Bioavailability in rat. In kind it is ADME, organism-based. As to conditions: in vivo.
Data set [8] deals with GABA-A receptor; alpha-1/beta-3/gamma-2 (Homo sapiens) (UniProt P14867+P18507+P28472). Kind of data set: Efficacy against human recombinant GABA-Aalpha1 receptor plus beta-3-gamma-2 expressed in L(tk-) cells by whole cell patch clamp method. In kind it is functional, cell-based. Put shortly: (§2)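 Whole-cell patch clamp on L(tk-) cells stably expressing α1β3γ2 or α3β3γ2 GABAA receptors. Test compound modulation of current evoked by a sub-maximal (EC20) GABA concentration. Means of at least seven independent experiments.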
On the technique in general: Patch clamp records ionic current or voltage across a cell membrane.

In data set [9] the target is T4, GABA-A receptor; alpha-3/beta-3/gamma-2 (Homo sapiens, UniProt P18507+P28472+P34903).
T4 sequence (P18507 whole entry): T1 sequence (P18507 whole entry)
T4 sequence (P28472 whole entry): T1 sequence (P28472 whole entry)
T4 sequence (P34903 whole entry): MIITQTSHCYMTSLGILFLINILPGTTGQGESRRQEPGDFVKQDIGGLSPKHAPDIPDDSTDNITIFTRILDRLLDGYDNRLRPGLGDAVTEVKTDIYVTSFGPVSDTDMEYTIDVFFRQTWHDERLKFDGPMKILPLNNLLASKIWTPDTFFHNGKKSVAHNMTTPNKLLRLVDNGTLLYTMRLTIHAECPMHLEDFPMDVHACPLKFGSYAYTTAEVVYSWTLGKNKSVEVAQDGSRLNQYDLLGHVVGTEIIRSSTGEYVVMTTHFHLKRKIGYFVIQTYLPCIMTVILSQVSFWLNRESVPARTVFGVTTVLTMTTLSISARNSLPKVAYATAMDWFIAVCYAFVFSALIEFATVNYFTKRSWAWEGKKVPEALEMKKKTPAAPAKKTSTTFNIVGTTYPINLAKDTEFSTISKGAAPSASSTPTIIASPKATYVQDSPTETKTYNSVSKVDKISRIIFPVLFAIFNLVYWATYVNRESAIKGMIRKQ
Kind of data set: Displacement of [3H]Ro-151788 from human recombinant GABA-Aalpha3 receptor plus beta3gamma2. In kind it is protein-complex assay. Put shortly:
as §1

Data set [10] has as its target GABA-A receptor; alpha-5/beta-3/gamma-2 (Homo sapiens) (UniProt P18507+P28472+P31644). Put plainly: Efficacy against human recombinant GABA-Aalpha5 receptor plus beta-3-gamma-2 expressed in L(tk-) cells by whole cell patch clamp method. In kind it is functional, cell-based. Put shortly:
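Human α5β3γ2 GABA-A receptors stably expressed in L(tk-) cells; whole-cell patch clamp recording. Test compound applied against the current evoked by a sub-maximal GABA concentration (EC20), and efficacy expressed as the change in that current. Values are means of at least seven independent experiments.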

Data set [11] relates to Rattus norvegicus. Put plainly: Activity in rat beam walking assay at 100 mg/kg, po. In kind it is functional, organism-based. The arrangement: dose 100 mg/kg.
Data set [12] deals with T3, GABA-A receptor; anion channel (Rattus norvegicus). Kind of data set: Displacement of [3H]Ro-151788 from GABA-Aalpha receptor in rat po. In kind it is functional.
Data set [13] addresses GABA-A receptor; alpha-3/beta-3/gamma-2 (Homo sapiens) (UniProt P18507+P28472+P34903). Kind of data set: Efficacy against human recombinant GABA-Aalpha3 receptor plus beta-3-gamma-2 expressed in L(tk-) cells by whole cell patch clamp method. In kind it is functional, cell-based. A digest of the protocol: as §2

The values that follow come from ChEMBL document CHEMBL1146048, “Imidazo[1,2-a]pyrazin-8-ones, imidazo[1,2-d][1,2,4]triazin-8-ones and imidazo[2,1-f][1,2,4]triazin-8-ones as alpha2/alpha3 subtype selective GABA A agonists for the treatment of anxiety” (Bioorg Med Chem Lett, 2006).

Each structure is given as a SMILES string. Calls of active or inactive are those of the source. No cut-off for these calls is given here.

What is called Ki is a dissociation constant, usually derived from enzyme kinetics or from competition with a known ligand. For `CC(C)(O)c1ccn2c(-c3ccc(F)c(-c4cccnc4)c3)cnc2n1`, the figures for the Ki in data set [1] and in [2] were 0.52 nM and 1.4 nM, respectively.
For orientation: clearance means the volume of plasma or blood freed of the substance per unit of time. Read a low clearance as inefficient removal. By half-life is commonly meant the time in which the quantity being followed falls by half. The low end stands for fast loss, the high end for slow loss. In general, bioavailability refers to dose-corrected exposure relative to a reference, in per cent. The compound `CCn1ccn2c(-c3ccc(F)c(-c4ccc(F)cc4C#N)c3)cnc2c1=O` registered an Activity in data set [3] of 86%. Moreover, the result in the data set on Rattus norvegicus [4] was Active. In [5], this compound displayed a clearance of 17 mL/min/kg. Moreover, the half-life in [6] is 5 h. Further, the bioavailability in data set [7] is 38%. Moreover, the results for the inhibitory constant (Ki) in data set [1], in data set [2] and in data set [9] were 0.15 nM, 0.28 nM and 0.9 nM, respectively. Further, the results for the Efficacy in data set [8], in data set [10] and in data set [13] were -8%, -4% and 43%, respectively. In addition, in the data set with Rattus norvegicus [11], the outcome was inactive. In [12], the ID50 was determined as 0.7 mg/kg.
As for `Cn1ccn2c(-c3ccc(F)c(-c4ccc(F)cc4C#N)c3)cnc2c1=O`, the inhibition constant (Ki) was found to be 0.39 nM in data set [1], 0.7 nM in data set [2] and 1.9 nM in data set [9]. Besides, the Efficacy in data set [8] was -27%; in [13] it was 44%.
`Cn1ncn2c(-c3ccc(F)c(-c4ccc(F)cc4C#N)c3)cnc2c1=O`: the Ki in data set [1] was determined as 2.3 nM; in [2], 6.5 nM; in data set [9] it was 4.7 nM. Also, the results for the Efficacy in data set [8] and in data set [13] were -9% and 1%, respectively.
Turning to `CCn1ncn2c(-c3ccc(F)c(-c4ccc(F)cc4C#N)c3)cnc2c1=O`, the inhibition constant (Ki) in data set [1] was 0.95 nM; in [2] it was 2.4 nM; in data set [9] it was 3.4 nM. Moreover, the Efficacy in [8] is -19%; in [13] it was -7%.
With `Cn1cnn2c(-c3ccc(F)c(-c4ccc(F)cc4C#N)c3)cnc2c1=O`, the Ki in data set [1] was determined as 4.8 nM; in data set [2], 2.5 nM; in [9], 4.6 nM. Moreover, the Efficacy in data set [8] was -46%.
As to `CC(C)(O)c1cnn2c(-c3ccc(F)c(-c4c(F)cccc4C#N)c3)cnc2n1`, the figures for the inhibitory constant (Ki) in [1], in [2] and in data set [9] were 0.9 nM, 0.6 nM and 1.5 nM, respectively. Also, the results for the Efficacy in [8], in data set [10] and in data set [13] were 4%, 44% and 65%, respectively.
In the case of `Cn1ccn2c(-c3ccc(F)c(-c4c(F)cccc4C#N)c3)cnc2c1=O`, the inhibitory constant (Ki) in [1] amounted to 0.19 nM; in data set [2], 0.16 nM; in data set [9], 0.59 nM. In addition, the figures for the Efficacy in data set [8] and in data set [13] were 3% and 28%, respectively.
Taken in the same sequence, the figures for `Cn1ccn2c(-c3ccc(F)c(-c4ccccc4C#N)c3)cnc2c1=O` were 0.1 nM, 0.53 nM, 0.7 nM, 27% and 51%.
